Measurements taken from ChEMBL document CHEMBL4513216, “Probing the Open Global Health Chemical Diversity Library for Multistage-Active Starting Points for Next-Generation Antimalarials” (ACS Infect Dis, 2020).

assay: Toxicity liver stage against HepG2, at 10uM; type: cell-based; set-up: test concentration 10 uM, cell line HepG2-A16-CD81EGFP; settings: human, HepG2-A16-CD81EGFP cells; read-out: INHIBITION
In short: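 Uninfected HepG2-A16-CD81EGFP cells, 3 × 10^3 per well, 1536-well, plated on prespotted compound at 10 μM final, parasite-free screening media added to match infected plates; puromycin 10 μM positive, DMSO 0.5% negative; run in parallel with 48 h PbLuc assay at 37 °C, 5% CO2; viability by CellTiter-Glo luminescence, normalized to controls.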

SMILES	cytotoxicity at 10 µM [%]
Cn1nc(C(=O)N2CCCC(n3cncn3)C2)ccc1=O (stereo unspecified)	-17.4
c1cnn(CC2CN(Cc3csc(C4CCCCC4)n3)CCO2)c1 (stereo unspecified)	-6.37
CCc1ncnc2c1CCN(Cc1cccs1)CC2	4.98
CN(Cc1ccncc1)C(=O)NCc1nnc2n1CCCCC2	-26
Cn1ccnc1CN1CC[C@H]2CO[C@H](CNc3ncccn3)[C@H]2C1	-5.81
COCCN(Cc1ccccn1)C(=O)CC1OCCc2ccccc21 (stereo unspecified)	-42.5
COc1ccccc1OC1CN(C(=O)C2CNCC(=O)N2)C1 (stereo unspecified)	5.46
COCCO[C@@H]1C[C@H]2CN(C(=O)c3ccc(C)nc3)CCN2C1	-2.2
O=C1CN(Cc2occc2C(=O)NCCc2ccc(F)cc2)CCN1	-10.2
CN1CCN(CCOc2ccc(NC(=O)c3cnc[nH]3)cc2)CC1	0.71
COc1cccc(-n2nc(C(C)=O)c(C(C)=O)c2C)c1	9.51
CS(=O)(=O)N1CCc2c(cccc2NC(=O)NC2CCCC2)C1	-6.78
Cn1c(C2CC2)nc2c1CCN(Cc1nc(-c3ccsc3)no1)C2	8.73
CC1(C)CN(C(=O)c2cnc(CN3CCCC3)s2)CC[C@]1(C)O	-15.1
Cc1cccc(-c2ccc(C(=O)NCCN3CCOCC3)c(=O)[nH]2)c1	-5.88
CC1(C(=O)NCc2cccnc2Oc2ccc(F)cc2F)CCCNC1 (stereo unspecified)	-5.68
Cc1ccc(C(=O)N2CCC[C@@H]2Cn2nnc3c(O)nc(C)nc32)cc1	-10.3
Cc1cnccc1-c1cnn(CCNC(=O)c2cccnc2)c1C1CC1	4.34
O=C(Nc1ccc(Cl)cc1C(=O)NCCN1CCOCC1)c1ccco1	-4.62
CCC(CC)C(=O)NCCc1ccn(-c2ccccc2)n1	-8.8
Cc1cc(C)c2c(N3CCN(C(=O)N4CCOCC4)CC3)ncnc2n1	-8.29
CC(Sc1nnc(C2CC2)n1CC(N)=O)c1ccc(F)c(Cl)c1 (stereo unspecified)	4.26
O=C1CC(c2cccs2)c2snc(C(=O)O)c2N1 (stereo unspecified)	-11.1

SMILES	cytotoxicity at 10 µM [%]
Cc1cc(C)c(CNC(=O)N2CCCC2c2cc(C)on2)c(=O)[nH]1 (stereo unspecified)	1.1
O=C(NCCNc1cnccn1)NCC1CCS(=O)(=O)C1 (stereo unspecified)	-1.68
Cc1csc(N2CCCN(C(=O)CCNc3ncccn3)CC2)n1	-10.5
Cc1cc2nc(CO[C@H]3CN(CC4CC4)C[C@H]3F)[nH]c2cc1C	1.04
Cn1cccc1C(=O)N1CCCCC1c1ccn2ccnc2n1 (stereo unspecified)	-28.2
Cc1nc(C(NC(=O)C2CCCC2)c2ccccc2F)no1 (stereo unspecified)	-3.79
N#Cc1ccc(NCc2cccc(COC3CCOCC3)c2)nc1	32.4
CCCn1ncc(C(=O)N2CCN(C3CCCC3)CC2)c1C	-151
CCC(C)Nc1ccc2c(c1)C1(CCOCC1)C(=O)N2c1ccccc1 (stereo unspecified)	8.7
CC(C)C(=O)N1CCCc2c(cnn2-c2ccccc2)C1	11
CCOC[C@@H]1CCC[C@]12CN(S(=O)(=O)c1cn(C)cn1)CCO2	5.7
COc1cc(OC)cc(N2CCC(NCc3cccs3)C2=O)c1 (stereo unspecified)	4.63
COc1ccccc1OCCCn1c(C)c(C)oc1=O	0.129
Cc1cnc(N2CCOC3(CCCN(C)C3)C2)nc1 (stereo unspecified)	8.25
CN(C)c1cc(N(C)Cc2cc(C(C)(C)C)n[nH]2)ncn1	-0.629
O=C(NC1CC1)c1nc(Cn2c(C(F)F)nc3ccccc32)no1	7.59
CCc1oc(C(=O)N2CCCC(c3nnn[nH]3)C2)cc1C (stereo unspecified)	9.09
COCCc1nnc(NC(=O)Cc2ccccc2Cl)o1	-6.95
Cc1cnn(CCNCc2c(C)nn(-c3ccccc3)c2C)c1	-14.1
O=C1CCN(CCCS(=O)(=O)c2ccc(Cl)cc2)CCN1	2.43
CCc1cc(CN(C)C(=O)c2cnc3c(c2)nc(N)n3CC)on1	1.3
Cc1ccc(N2CCN(c3ccccc3C)CC2C)nn1 (stereo unspecified)	13.2
CC(C)CCN(c1cn[nH]c1)S(=O)(=O)c1cccc(C#N)c1	7.95

SMILES	cytotoxicity at 10 µM [%]
Cn1ccnc1-c1cn(CCc2nnc(N)s2)nn1	-4.3
Cc1cc(F)ccc1N1CCCC(NC(=O)CCCn2ccnc2)C1 (stereo unspecified)	3.45
O=C(CN1CCCC1Cn1cncn1)Nc1ccnn1C1CCCC1 (stereo unspecified)	-1.07
Cc1noc(C2CCN(C(=O)c3cc(Br)ccc3F)CC2)n1	-6.14
Cc1cc(CN2CCC(N(C)Cc3noc(C4CC4)n3)C2)on1 (stereo unspecified)	1.54
CC(C)[C@H](N)c1nnc(SCC(=O)Nc2ccc(Br)cc2)o1	-5.15
Cc1cccc(C2CCCN2S(=O)(=O)N(C)C)n1 (stereo unspecified)	-5.5
O=C(N1CCCO1)[C@@]12CCO[C@@H]1CCN(Cc1cccnc1)C2	-4.26
Cc1ccn(-c2ccc(NCc3ccnc(N4CCCCC4)c3)nn2)n1	-0.715
CC(C)(C)[S+]([O-])CCNC(=O)c1cccc2ncccc12 (stereo unspecified)	-45.1
O=S(=O)(Cc1ccon1)N1CCN(c2ccncc2Cl)CC1	-4.96
Cn1c(NCCC(=O)N2CCCC2)c(C#N)c(=O)n(C)c1=O	-9.28
Cn1cnc(S(=O)(=O)NCCCN2CCOCC2)c1Cl	-11.2
CC(C)CNC(=O)CNC(=O)NC(c1nccs1)C1CC1 (stereo unspecified)	-6.66
COc1ccc(C2=CCN(C(=O)C3CCN(C)C(=O)C3)CC2)cc1 (stereo unspecified)	-9.09
CN(c1ccc(CNC(=O)c2c[nH]c(=O)c(Cl)c2)cc1)C1CCCCC1	88.9
Cc1cc(CN2CCN(C(c3ccccc3)c3ccccc3)CC2)no1	-6.56
CCOc1ccc(C(=O)Nc2c(C)nc3ccc(Cl)cn3c2=O)cc1	-4.31
COc1ccnc(N(C)Cc2c(C)noc2C)n1	-3.84
Cc1cnc(N2CCC3(CCCCN3C)C2)nc1 (stereo unspecified)	3.29
COC(=O)C1CCN(C(=O)c2ccc(C)c(NS(C)(=O)=O)c2)CC1	3.98
O=C(c1cccc2c1OCCO2)N1CCCCC1Cn1cccn1 (stereo unspecified)	-4.94
CC(C)Cc1cc(C(=O)NC(C)(C)CN2CCCCCC2)on1	-4.75

SMILES	cytotoxicity at 10 µM [%]
CCn1ncc2c1CCCC2NCc1cccc2c1OCO2 (stereo unspecified)	-6.43
Cc1nc(C)n(CC2CN(Cc3ccc4c(c3)OCCO4)CCO2)n1 (stereo unspecified)	-3.63
N#Cc1cccc(N2CCCC(CO)(Cc3ccccc3F)C2)n1 (stereo unspecified)	1.54
CCc1nc(C2CCCN2C(=O)CCn2cncn2)no1 (stereo unspecified)	-5.63
Cc1noc2ncc(C(=O)N3CCCC(n4cccn4)C3)cc12 (stereo unspecified)	-1.39
O=C(Nc1ccccc1)N1CCn2c(nnc2C2CCNCC2)C1	-3.84
COC(=O)c1sccc1S(=O)(=O)NCCC(O)c1ccoc1 (stereo unspecified)	-2.64
O=C1CO[C@H]2CN(Cc3ccc(F)c(F)c3)C[C@H]2N1	-2.49
COc1cccc(CN(C)C(=O)CN2CC(n3nc(C)cc3C)C2)c1	-1.38
NC(=O)c1cc(C2CCCN(CCOCC(F)(F)F)C2)n[nH]1 (stereo unspecified)	-11.8
O=C(Nc1cccc(OCC(F)F)n1)c1ccncc1F	-3.33
Cn1nc(C2CCCN2)c2c(C(=O)NC3CC3)cc(C3CC3)nc21 (stereo unspecified)	15.3
CN(Cc1cccs1)C(=O)CS(=O)(=O)Cc1ccc(Cl)c(Cl)c1	0.866
CNS(=O)(=O)c1ccc(CNC(=O)Nc2cc(C)on2)s1	-2.34
O=S(=O)(NCC1OCCc2cn(Cc3ccccn3)nc21)C1CC1 (stereo unspecified)	-143
CCOc1ccc(C(=O)N(Cc2cnn(C)c2)C(C)C)cc1	13.4
COc1cc2c(cc1CNC(Cc1cccs1)c1nccs1)OCCO2 (stereo unspecified)	-1.6
CCNC(=O)Nc1ncc(-c2cccnc2)s1	14.6
CCn1c(C)nnc1SCCNC(=O)c1sc(C(C)C)nc1C	-1.27
Cc1cccc(OCC(=O)NS(=O)(=O)Cc2ccccc2)c1	0.224
Cc1cc(Cc2cccc(C(F)(F)F)c2)cc(C2CCCNC2)n1 (stereo unspecified)	-2.34
CC(C)CN1C(=O)CO[C@@H]2CN(C(=O)N(C)C)C[C@H]21	0.657
Cc1csc(CCCNC(C)CC(=O)Nc2ccc(F)cc2)n1 (stereo unspecified)	1.52

SMILES	cytotoxicity at 10 µM [%]
CC(C)(C)c1nnc(CN(Cc2cccs2)CC2CCCO2)o1 (stereo unspecified)	15.8
CC(=O)N1CCO[C@@H]2CN(S(=O)(=O)C3CC3)CC[C@@H]2C1	-112
CC(C)c1cc(CNC(=O)Nc2cc(F)cc(N3CCCC3)c2)on1	1.57
O=C(c1ccncc1)N1CCCC1c1cccc(Br)c1 (stereo unspecified)	16.9
c1ccc(CN2Cc3nccn3CC(Cn3cncn3)C2)nc1 (stereo unspecified)	-141
Cc1ccc(Oc2ncccc2CNC(=O)C2COC(=O)N2)c(F)c1F (stereo unspecified)	1.82
O=S1(=O)CCC(c2nc(-c3cccc(Br)c3)no2)C1 (stereo unspecified)	7.51
Cc1ccc(-c2nc(CN3CCc4nn(C)c(=O)cc4C3)co2)cc1	-11.6
CC(C)n1nnnc1-c1ccc(NC(=O)CC(F)(F)F)cc1F	6.62
CSCc1ccc(CNC2CCCN(c3ccc(C)nn3)C2)o1 (stereo unspecified)	-13.2
CCc1nc(CN2CCCC(NCc3nc4ccccc4o3)C2)no1 (stereo unspecified)	-3.81
COc1ccc(CN(C(=O)C(C)C)c2cnn(C)c2)c(OC)c1	3.2
O=C(NCCCOC1CCCCC1)C1NCCc2[nH]cnc21 (stereo unspecified)	4.68
Cc1nc(CN2C[C@@H]3CCCO[C@@H]3[C@H](N(C)C(C)C)C2)cs1	6.86
CC(=O)N1CC[C@H]2OCC[C@@H](C(=O)Nc3cccnc3C)[C@H]2C1	0.0861
Cc1oc(CNC(=O)Cc2ccc3ccccc3c2)cc1C(=O)O	3.63
COCC1c2c(cnn2C)CCN1C(=O)c1cscn1 (stereo unspecified)	-101
COCCCN(CCOC)C(=O)Nc1ccccc1-n1cccn1	1.51
CCc1nc(C)c(C(=O)NCCn2nc3ccccn3c2=O)s1	-9.42
